From article PMC10194142 (Virus Research, 2023)

Legend:
ZIKV NS2B-NS3 protease [1] = target: T1, ZIKV NS2B-NS3 protease (Zika virus, UniProt Q32ZE1); assay: ZIKV NS2B-NS3 enzyme-based fluorescence peptide cleavage assay; format: biochemical; conditions: for protease activity inhibition efficacy in screening: inhibitor concentration of 50 μM, 5 μM protease, 10 μM substrate
T1 sequence (Q32ZE1 with tags, fused parts or gaps DEL1468-1489/Y1490G/V1491G/Y1492G/V1493G/K1494S/T1495G/K1497G/R1498G): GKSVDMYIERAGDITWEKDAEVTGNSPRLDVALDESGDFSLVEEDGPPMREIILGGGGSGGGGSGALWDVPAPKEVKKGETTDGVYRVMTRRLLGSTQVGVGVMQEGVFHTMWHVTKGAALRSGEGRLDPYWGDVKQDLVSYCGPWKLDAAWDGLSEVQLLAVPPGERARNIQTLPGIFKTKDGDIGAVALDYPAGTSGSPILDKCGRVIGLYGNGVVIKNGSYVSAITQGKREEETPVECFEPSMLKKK
How it was run: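 His-tagged NS2B-NS3 protease was expressed in E. coli BL21(DE3) and purified by metal-affinity chromatography. Test compound at 6.25–100 μM was incubated with 5 μM protease in cleavage buffer for 30 min at 37 °C, then with 10 μM Boc-KKR-AMC for 1 h. AMC fluorescence was read at ex 355 / em 455 nm. Activity is expressed as % of the protease-alone control.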

ZIKV [2] = conditions: primary placental cells, dose range of 0.2 to 1 μM; ref Tabata et al., 2016; cited from earlier work
ZIKV (MR-766) = assay: ZIKV RNA replication in infected Huh-7 cells by RT-qPCR; format: cell-based, Zika virus; conditions: for inhibition of ZIKV replication (ZIKV RNA level): 0.2, 0.69, 2, 6 μM for 72 h, Huh-7, MOI 0.1; for Selectivity index (SI = CC50/EC50): Huh-7 cells; for EC50: Zika virus, Huh-7, 72 h
[3] = Cell viability by ATPlite; format: cell-based; conditions: human, Huh-7 cells
ZIKV NS2B-NS3 protease [4] = target: T1, ZIKV NS2B-NS3 protease; assay: Kinetic analysis of inhibition mechanism; format: biochemical; conditions: for inhibition mechanism: 75 μM compound, 5 μM protease, Boc-KKR-AMC 0 to 20 μM; for Kcat / Vmax value: protease with 75 μM compound; for Kcat: untreated protease 0.0142; for Vmax value: untreated protease 0.071
How it was run: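 Purified His-tagged NS2B-NS3 protease was expressed in E. coli BL21(DE3). 5 μM protease was preincubated with 75 μM test compound in cleavage buffer for 30 min at 37 °C. Boc-KKR-AMC at 0–20 μM was then added for 1 h at 37 °C. Released AMC was read at ex 355 / em 455 nm against an AMC standard curve. Mechanism was assigned from Lineweaver-Burk plots.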

ZIKV [5] = conditions: plaque reduction assay; ref Chan et al., 2017; cited from earlier work
ZIKV [6] = assay: ZIKV-infected ICR suckling mouse model; format: in vivo
How it was run: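 Six-day-old ICR suckling mice (n = 6 per group) were injected intracerebrally with 10^4 pfu ZIKV. Mock mice received 60 °C heat-inactivated virus. Saline or test compound (1 or 10 mg/kg, i.c.) was given at days 1, 3 and 5 post-infection. At day 6, 0.1 g brain was lysed in RIPA for NS2B western blot. The remaining brain had H&E and IHC (NS1, Ly6C), with infiltration quantified. Data are mean ± SD.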

In the case of `CCc1ccc(S(=O)(=O)/N=C2\C=C(NS(=O)(=O)c3ccccc3)C(=O)c3ccccc32)cc1` [Compound 5, (E)−4-ethyl-N-(4-oxo-3-(phenylsulfonamido)naphthalen-1(4H)-ylidene)benzene sulfonamide], the IC50 (ZIKV NS2B-NS3 protease [1]) is reported as over 100 µM.

In the case of duramycin, the “block of ZIKV infection” value (ZIKV [2]) is given as over 80%.

In the case of `Cc1ccc(S(=O)(=O)/N=C2\C=C(NS(=O)(=O)c3ccccc3)C(=O)c3ccccc32)cc1` [Compound 7, (E)−4-methyl-N-(4-oxo-3-(phenylsulfonamido)naphthalen-1(4H)-ylidene)benzenesulfonamide], the IC50 (ZIKV NS2B-NS3 protease [1]) is reported as over 100 µM.

With `Cc1ccc(NC(=O)COc2ccc(C=C3C(=O)N(c4ccccc4)C(=S)N(c4ccccc4)C3=O)cc2)cc1C` [Compound 9, N-(3,4-dimethylphenyl)−2-(4-((4,6-dioxo-1,3-diphenyl-2-thioxotetrahydropyrimidin-5(2H)-ylidene)methyl)phenoxy)acetamide] the “inhibition of ZIKV replication (ZIKV RNA level)” value (“inhibition of ZIKV replication” below) (ZIKV (MR-766)) was “could significantly inhibit ZIKV replication”, the “Selectivity index (SI = CC50/EC50)” value (ZIKV (MR-766)) was 17.46 and the EC50 (ZIKV (MR-766)) was 3.52 µM. The IC50 (ZIKV NS2B-NS3 protease [1]) was 14.2 µM, the “protease activity inhibition efficacy in screening” value (ZIKV NS2B-NS3 protease [1]) was “better protease activity inhibition efficacy than others” and the CC50 at 48 h [3] was 61.5 µM. The inhibition mechanism (ZIKV NS2B-NS3 protease [4]) was “non-competitive”, the Kcat (ZIKV NS2B-NS3 protease [4]) was 0.000143 s⁻¹ and the Vmax value (ZIKV NS2B-NS3 protease [4]) was 0.043 µmol/min.

With `CC(C)c1ccc(S(=O)(=O)/N=C2/C=C(NS(=O)(=O)c3ccccc3)C(=O)c3ccccc32)cc1` [Compound 10, (Z)−4-isopropyl-N-(4-oxo-3-(phenylsulfonamido)naphthalen-1(4H)-ylidene)benzenesulfonamide] the IC50 (ZIKV NS2B-NS3 protease [1]) was over 100 µM.

In the case of `CC(C)C[C@H]1C(=O)N2CCC[C@H]2[C@]2(O)O[C@](NC(=O)[C@@H]3C=C4c5cccc6[nH]c(Br)c(c56)C[C@H]4N(C)C3)(C(C)C)C(=O)N12` [bromocriptine], the ZIKV-mediated plaque reduction (ZIKV [5]) is listed as about 100%.

In the case of `Cc1cc(C)c(S(=O)(=O)/N=C2\C=C(NS(=O)(=O)c3ccccc3)C(=O)c3ccccc32)cc1C` [Compound 6, (E)−2,4,5-trimethyl-N-(4-oxo-3-(phenylsulfonamido)naphthalen-1(4H)-ylidene)benzenesulfonamide], the IC50 (ZIKV NS2B-NS3 protease [1]) is reported as over 100 µM.

In the case of `O=C1C(=Cc2cc(I)c(O)c(I)c2)C(=O)N(c2ccccc2)C(=S)N1c1ccccc1` [Compound 4, 5-(4‑hydroxy-3,5-diiodobenzylidene)−1,3-diphenyl-2-thioxodihydropyrimidine-4,6(1H,5H)-dione], the IC50 (ZIKV NS2B-NS3 protease [1]) is reported as over 100 µM.

Work on `Cc1ccc(S(=O)(=O)/N=C2\C=C(NS(=O)(=O)c3ccccc3)C(=O)c3ccccc32)c(C)c1` [Compound 11, (E)−2,4-dimethyl-N-(4-oxo-3-(phenylsulfonamido)naphthalen-1(4H)-ylidene)benzenesulfonamide] yielded an IC50 (ZIKV NS2B-NS3 protease [1]) of over 100 µM.

For `Oc1cccc(-c2c3nc(c(-c4cccc(O)c4)c4ccc([nH]4)c(-c4cccc(O)c4)c4nc(c(-c5cccc(O)c5)c5ccc2[nH]5)CC4)C=C3)c1` [Temoporfin, reference compound], the “Selectivity index (SI = CC50/EC50)” value (ZIKV (MR-766)) was 30.53, the EC50 (ZIKV (MR-766)) was 2 µM and the IC50 (ZIKV NS2B-NS3 protease [1]) was 18.8 µM. It also gave a CC50 at 48 h [3] of 61.1 µM.

For `CC(=O)Oc1ccc(C=C2C(=O)N(c3ccccc3)C(=S)N(c3ccccc3)C2=O)cc1` [Compound 1, 4-((4,6-dioxo-1,3-diphenyl-2-thioxotetrahydropyrimidin-5(2H)-ylidene)methyl)phenyl acetate], the IC50 (ZIKV NS2B-NS3 protease [1]) was 63.4 µM.

For `COc1cc(C=C2C(=O)N(c3ccc(C)cc3)C(=S)N(c3ccc(C)cc3)C2=O)cc(Br)c1O` [Compound 8, 5-(3‑bromo-4‑hydroxy-5-methoxybenzylidene)−2-thioxo-1,3-di-p-tolyldihydropyrimidine-4,6(1H,5H)-dione], the “survival (protection from lethal ZIKV infection)” value (ZIKV [6]; 1 mg/kg or 10 mg/kg on days 1, 3, 5, observed 6 days, vs saline) was “protected all ZIKV-infected suckling mice from lethal ZIKV infection”, the “clinical score (sickness)” value (ZIKV [6]; 1 mg/kg or 10 mg/kg on days 1, 3, 5, vs saline) was “a delay in the sickness induced by ZIKV infection” and the “Ly6C+ monocyte infiltration in brain tissue” value (ZIKV [6]; 6 dpi, vs saline-treated group) was “significantly less accumulated”. The “ZIKV NS1 level in brain tissue (IHC)” value (ZIKV [6]; 6 dpi, vs saline-treated group) was “significantly decreased”, the “ZIKV NS2B protein level in brain tissue (western blot)” value (ZIKV [6]; 6 dpi, vs saline-treated group) was “significantly decreased” and the “inhibition of ZIKV replication” value (ZIKV (MR-766)) was “could significantly inhibit ZIKV replication”. The EC50 (ZIKV (MR-766)) was 0.52 µM, the IC50 (ZIKV NS2B-NS3 protease [1]) was 6.85 µM and the “protease activity inhibition efficacy in screening” value (ZIKV NS2B-NS3 protease [1]) was “better protease activity inhibition efficacy than others”. The CC50 at 48 h [3] was over 200 µM, the inhibition mechanism (ZIKV NS2B-NS3 protease [4]) was “non-competitive” and the Kcat (ZIKV NS2B-NS3 protease [4]) was 0.00015 s⁻¹. For the same compound, the Vmax value (ZIKV NS2B-NS3 protease [4]) was 0.045 µmol/min.

With `COc1cc(C=C2C(=O)N(c3ccccc3)C(=S)N(c3ccccc3)C2=O)cc(I)c1OCc1ccccc1Cl` [Compound 3, 5-(4-((2-chlorobenzyl)oxy)−3-iodo-5-methoxybenzylidene)−1,3-diphenyl-2-thioxodihydropyrimidine-4,6(1H,5H)-dione] the “inhibition of ZIKV replication” value (ZIKV (MR-766)) was “could significantly inhibit ZIKV replication”, the EC50 (ZIKV (MR-766)) was 2.15 µM and the IC50 (ZIKV NS2B-NS3 protease [1]) was 14 µM. For the same compound, the “protease activity inhibition efficacy in screening” value (ZIKV NS2B-NS3 protease [1]) was “better protease activity inhibition efficacy than others”, the CC50 at 48 h [3] was over 200 µM and the inhibition mechanism (ZIKV NS2B-NS3 protease [4]) was “non-competitive”. For the same compound, the Kcat (ZIKV NS2B-NS3 protease [4]) was 0.00013 s⁻¹ and the Vmax value (ZIKV NS2B-NS3 protease [4]) was 0.040 µmol/min.

Compound `COc1cc(C=C2C(=O)N(c3ccccc3)C(=S)N(c3ccccc3)C2=O)cc(Br)c1OCc1cccc2ccccc12` [Compound 2, 5-(3‑bromo-5‑methoxy-4-(naphthalen-1-ylmethoxy)benzylidene)−1,3-diphenyl-2-thioxodihydropyrimidine-4,6(1H,5H)-dione] has an IC50 (ZIKV NS2B-NS3 protease [1]) of 72.5 µM.
